ChEMBL document CHEMBL1155001, “Design, synthesis of novel peptidomimetic derivatives of 4-HPR for rhabdoid tumors” (Bioorg Med Chem Lett, 2008)
pIC50: −log10 of the molar value.

How the values were obtained:
Format in all cases: functional, cell-based
[1] = Cytotoxicity against INI1 gene deficient human MON cells assessed as cell survival after 3 days by MTS assay; conditions: 72 h
Outline: (§1)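 INI1-deficient MON rhabdoid tumor cells were grown in RPMI 1640 with 10% FBS, 2 mM L-glutamine, penicillin and streptomycin at 37 °C in 5% CO2. Survival was read by MTS after 3 days. Relative IC50 was taken from a sigmoidal variable-slope fit of % inhibition vs log concentration.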

[2] = Cytotoxicity against human MON cells assessed as cell survival after 3 days by MTS assay; conditions: 72 h; outline: as §1
[3] = Cytotoxicity against human STM cells assessed as cell survival after 3 days by MTS assay; conditions: 72 h
G-401 = test: Cytotoxicity against human G401 cells assessed as cell survival after 3 days by MTS assay; conditions: G-401, 72 h

| SMILES | pIC50 [1] | pIC50 [2] | pIC50 [3] | pIC50 (G-401) |
| --- | --- | --- | --- | --- |
| CCC1=C(C)/C(=C/c2ccc(C(=O)Nc3ccc(O)cc3O)cc2)CCC1(C)C | 4.33 |  |  |  |
| CCC1=C(C)/C(=C/c2ccc(C(=O)Nc3ccc(CO)cc3)cc2)CCC1(C)C | 4.54 |  |  |  |
| CC1=C(/C=C/C(C)=C/C=C/C(C)=C/C(=O)Nc2ccc(O)cc2)C(C)(C)CCC1 [FENRETINIDE] | 4.83 | 4.92 | 5.30 | 5.30 |
| CCC1=C(C)/C(=C/c2ccc(C(=O)Nc3ccc(O)c(I)c3)cc2)CCC1(C)C | 5.50 |  |  |  |
| CCC1=C(C)/C(=C/c2ccc(C(=O)O)cc2)CCC1(C)C | < 4.30 |  |  |  |
| CCC1=C(C)/C(=C/c2ccc(C(=O)Nc3ccc(O)c(Cl)c3)cc2)CCC1(C)C | 4.98 |  |  |  |
| CCC1=C(C)/C(=C/c2ccc(C(=O)Nc3ccc(O)c(F)c3)cc2)CCC1(C)C | 4.89 |  |  |  |
